Assay results from ChEMBL document CHEMBL3046072, “Plant P5C reductase as a new target for aminomethylenebisphosphonates” (J Agric Food Chem, 2007).
pIC50: −log10 of the molar value.

Target: T1, Pyrroline-5-carboxylate reductase (Arabidopsis thaliana, UniProt P54904)
T1 sequence (P54904 whole entry): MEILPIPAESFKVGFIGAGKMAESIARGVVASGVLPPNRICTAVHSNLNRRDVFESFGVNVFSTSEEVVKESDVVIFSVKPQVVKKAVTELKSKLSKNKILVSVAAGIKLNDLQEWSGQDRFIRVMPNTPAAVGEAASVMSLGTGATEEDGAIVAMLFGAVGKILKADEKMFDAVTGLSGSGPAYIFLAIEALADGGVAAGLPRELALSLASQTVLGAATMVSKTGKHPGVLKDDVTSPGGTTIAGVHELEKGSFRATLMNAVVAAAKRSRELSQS
Assay: Inhibition of Arabidopsis thaliana P5C reductase catalytic activity
Conditions: read-out: I50
Method in brief: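 P5C reductase partially purified from A. thaliana Columbia suspension-cultured cells by ammonium sulfate cut and two DEAE-Sephacel steps. Assay at 35 °C: 100 mM Tris-HCl pH 8.0, 0.1 mM MgCl2, 2 mM DL-P5C, 0.25 mM NADH. Read as NADH oxidation at 340 nm, or as P5C loss by ninhydrin at 535 nm. Inhibitor neutralised to pH 7.4, tested over 0.010–5 mM. I50 from regression of % control activity versus log concentration.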

How did the pIC50 turn out when O=P(O)(O)C(Nc1cc(Cl)cc(Cl)c1)P(=O)(O)O [(3,5-DICHLOROPHENYLAMINO)METHYLENEDIPHOSPHONIC ACID] was run?
The pIC50 was 4.11.
